Measurements from different studies.
Protocols differ between the studies behind these lines.
Tumor necrosis factor receptor superfamily member 9: Tumor necrosis factor receptor superfamily member 9 (Homo sapiens, UniProt Q07011)
IDE: Insulin-degrading enzyme (IDE, Homo sapiens, UniProt P14735)

SMILES	target	read-out	action	method	setting	quantity	result
CCCC[C@@H]1NC(=O)[C@H](Cc2ccc(O)cc2)NC(=O)[C@@H]2CCCN2C(=O)[C@H](CC(=O)O)NC(=O)[C@H](C)NC(=O)[C@H](Cc2ccccc2)NC(=O)[C@@H]2CSCCC(=O)N3CN(CN(C3)C(=O)CCSC[C@@H](C(=O)N[C@@H](CNC(=O)CCc3cn(CCOCCOCCOCCOCCOCCOCCOCCOCCOCCOCCOCCOCCC(=O)NCCC(=O)N(C)CC(=O)N(C)CC(=O)N(C)CC(=O)N(C)CC(=O)N(C)CC(=O)N(C)CC(=O)N(C)CC(=O)N(C)CC(=O)N(C)CC(=O)N(C)CC(=O)NCCCC[C@@H]4NC(=O)[C@H](Cc5cccc6ccccc56)NC(=O)[C@@H]5CCCN5C(=O)[C@@H](NC(C)=O)CSCCC(=O)N5CN6CN(C5)C(=O)CCSC[C@H](NC4=O)C(=O)N[C@@H](CCSC)C(=O)N[C@@H](CCCCNC(=N)N)C(=O)N[C@@H](CC(=O)O)C(=O)N[C@@H](Cc4c[nH]c5ccccc45)C(=O)N[C@@H](CO)C(=O)N[C@@H]([C@@H](C)O)C(=O)N4CCC[C@H]4C(=O)N4C[C@H](O)C[C@H]4C(=O)N[C@@H](Cc4c[nH]c5ccccc45)C(=O)N[C@H](C(N)=O)CSCCC6=O)nn3)C(N)=O)NC1=O)C(=O)CCSC[C@H](NC(C)=O)C(=O)N[C@@H](CC(C)(C)C)C(=O)N1CCC[C@H]1C(=O)N[C@@H](CCC(=O)O)C(=O)N[C@H](C)C(=O)N1CCC[C@H]1C(=O)N[C@@H](Cc1ccc(O)cc1)C(=O)N2	Tumor necrosis factor receptor superfamily member 9	binding		SPR		Kd	5.1 nM
COc1ccc(OC(=O)N(CC(=O)O)Cc2ccc(OCCc3nc(-c4ccccc4)oc3C)cc2)cc1	Peroxisome proliferator-activated receptor alpha (PPARA, Homo sapiens, UniProt Q07869)	reporter gene	agonist	luciferase		EC50	6500 nM
Cc1cnc(-c2ccc(-c3ccc(NC(=O)Nc4c(F)cc(F)cc4F)cc3F)c3c2C(=O)NC3)[nH]1	Myosin-IIIa (MYO3A, Homo sapiens, UniProt Q8NEV4)	binding		competition with immobilised ligand		Kd	13 nM
Cc1cc2nc3c(=O)[nH]c(=O)nc-3n(C[C@H](O)[C@H](O)[C@H](O)COP(=O)(O)OP(=O)(O)OC[C@H]3O[C@@H](n4cnc5c(N)ncnc54)[C@H](O)[C@@H]3O)c2cc1C	Heat shock protein beta-1 (HSPB1, Homo sapiens, UniProt P04792)	binding			lysate	Kd	159 nM
CC#CC(=O)N1CC[C@@H](n2cc(-c3ccc(Oc4c(F)cccc4F)cc3)c3c(N)n[nH]c(=O)c32)C1	Tyrosine-protein kinase JAK3 (JAK3, Homo sapiens, UniProt P52333)	binding		competition with immobilised ligand		Kd	> 3000 nM
CC/C=C\C/C=C\C/C=C\C/C=C\C/C=C\C/C=C\CCC(=O)O	Nuclear receptor subfamily 4 group A member 2 (Homo sapiens, UniProt P43354)	binding				Kd	30000 nM
CCCC[C@@H]1NC(=O)[C@H](Cc2ccc(O)cc2)NC(=O)[C@@H]2CCCN2C(=O)[C@H](CC(=O)O)NC(=O)[C@H](C)NC(=O)[C@H](Cc2ccccc2)NC(=O)[C@@H]2CSCCC(=O)N3CN(CN(C3)C(=O)CCSC[C@@H](C(=O)N[C@@H](CNC(=O)CCc3cn(CC(=O)N[C@H]4CSCCC(=O)N5CN6CN(C5)C(=O)CCSC[C@H](NC(=O)[C@@H](CC(=O)O)NC(=O)[C@H](Cc5cccc7ccccc57)NC(=O)[C@@H]5CCCN5C4=O)C(=O)N[C@@H](CCSC)C(=O)N[C@@H](CCCCNC(=N)N)C(=O)N[C@@H](CC(=O)O)C(=O)N[C@@H](Cc4c[nH]c5ccccc45)C(=O)N[C@@H](CO)C(=O)N[C@@H]([C@@H](C)O)C(=O)N4CCC[C@H]4C(=O)N4C[C@H](O)C[C@H]4C(=O)N[C@@H](Cc4c[nH]c5ccccc45)C(=O)N[C@H](C(N)=O)CSCCC6=O)nn3)C(N)=O)NC1=O)C(=O)CCSC[C@H](NC(C)=O)C(=O)N[C@@H](CC(C)(C)C)C(=O)N1CCC[C@H]1C(=O)N[C@@H](CCC(=O)O)C(=O)N[C@H](C)C(=O)N1CCC[C@H]1C(=O)N[C@@H](Cc1ccc(O)cc1)C(=O)N2	Tumor necrosis factor receptor superfamily member 9	binding		SPR		Kd	3.5 nM
c1cncc(-c2cccc(Nc3nccc(NC4CCCCC4)n3)c2)c1	Macrophage colony-stimulating factor 1 receptor (CSF1R, Homo sapiens, UniProt P07333)	binding		competition with immobilised ligand		Kd	590 nM
O=C(O)CN(CC(=O)N[C@H](CO)Cc1c[nH]cn1)Cc1ccccc1	IDE	enzyme activity	inhibitor	fluorescence		IC50	4100 nM
Nc1nc2c(ncn2[C@@H]2O[C@H](COP(=O)(O)OP(=O)(O)OP(=O)(O)OC[C@H]3O[C@@H](n4cnc5c(=O)[nH]c(N)nc54)[C@H](O)[C@@H]3O)[C@@H](O)[C@H]2O)c(=O)[nH]1	Gem-associated protein 5 (Homo sapiens, UniProt Q8TEQ6)	binding		ITC		Kd	140000 nM
CC(C)COC(=O)[C@H](Cc1cnc[nH]1)NC(=O)CN(CC(=O)O)Cc1ccccc1	IDE	enzyme activity	inhibitor	fluorescence		IC50	600 nM
CC(C)C[C@H](NC(=O)[C@H](Cc1ccccc1)NC(=O)[C@H](Cc1ccc(O)cc1)NC(=O)CNC(=O)[C@H](CCCNC(=N)N)NC(=O)[C@H](CO)NC(=O)[C@H](CCC(N)=O)NC(=O)[C@H](CO)NC(=O)[C@H](C)NC(=O)[C@H](Cc1ccccc1)NC(=O)[C@@H]1CCCN1C(=O)[C@H](CO)NC(=O)[C@H](CCC(N)=O)NC(=O)[C@H](Cc1ccccc1)NC(=O)[C@H](CCC(=O)O)NC(=O)[C@H](CCC(=O)O)NC(=O)[C@H](CC(=O)O)NC(=O)[C@@H](NC(=O)[C@H](CCCNC(=N)N)NC(=O)[C@@H](N)Cc1ccccc1)C(C)C)C(=O)N[C@@H](Cc1ccccc1)C(=O)N[C@@H](CCCNC(=N)N)C(=O)N1CCC[C@H]1C(=O)N[C@@H](CCCNC(=N)N)C(=O)N[C@@H](CC(N)=O)C(N)=O	Neuromedin-U receptor 2 (NMUR2, Homo sapiens, UniProt Q9GZQ4)	inositol phosphate	agonist			EC50	0.166 nM
COC(=O)[C@H](Cc1c[nH]cn1)NC(=O)CN(CC(=O)O)Cc1ccc2ccccc2c1	IDE	enzyme activity	inhibitor	fluorescence		IC50	1200 nM
CNC(=O)c1cc2c(Oc3ccc(NC(=O)C4(C(=O)Nc5ccc(F)cc5)CC4)cc3)ccnc2cc1OC	Hepatocyte growth factor receptor (MET, Homo sapiens, UniProt P08581, Y1230D)	enzyme activity	inhibitor	radiometric		IC50	9 nM
COC(=O)[C@H](Cc1c[nH]cn1)NC(=O)CN(CC(=O)NO)Cc1ccccc1	IDE	enzyme activity	inhibitor	fluorescence		IC50	3200 nM
CCCC[C@@H]1NC(=O)[C@H](Cc2ccc(O)cc2)NC(=O)[C@@H]2CCCN2C(=O)[C@H](CC(=O)O)NC(=O)[C@H](C)NC(=O)[C@H](Cc2ccccc2)NC(=O)[C@@H]2CSCCC(=O)N3CN(CN(C3)C(=O)CCSC[C@@H](C(=O)N[C@@H](C)C(N)=O)NC1=O)C(=O)CCSC[C@H](NC(C)=O)C(=O)N[C@@H](CC(C)(C)C)C(=O)N1CCC[C@H]1C(=O)N[C@@H](CCC(=O)O)C(=O)N[C@H](CCCCNC(=O)CCc1cn(CC(=O)N[C@H]3CSCCC(=O)N4CN5CN(C4)C(=O)CCSC[C@H](NC(=O)[C@@H](CC(=O)O)NC(=O)[C@H](Cc4cccc6ccccc46)NC(=O)[C@@H]4CCCN4C3=O)C(=O)N[C@@H](CCSC)C(=O)N[C@@H](CCCCNC(=N)N)C(=O)N[C@@H](CC(=O)O)C(=O)N[C@@H](Cc3c[nH]c4ccccc34)C(=O)N[C@@H](CO)C(=O)N[C@@H]([C@@H](C)O)C(=O)N3CCC[C@H]3C(=O)N3C[C@H](O)C[C@H]3C(=O)N[C@@H](Cc3c[nH]c4ccccc34)C(=O)N[C@H](C(N)=O)CSCCC5=O)nn1)C(=O)N1CCC[C@H]1C(=O)N[C@@H](Cc1ccc(O)cc1)C(=O)N2	Tumor necrosis factor receptor superfamily member 9	binding		SPR		Kd	9 nM
